{
  "source": "ChEMBL document CHEMBL1121797",
  "about": "“Studies on chiral interactions of 1-(2,5-dimethoxy-4-methylphenyl)-2-aminopropane and the corresponding N-hydroxy metabolites with cytochrome P-450” (J Med Chem, 1981)",
  "key": {"Cytochrome P450 2C19 [1]": {"molecular_target": "T1, Cytochrome P450 2C19 (Homo sapiens, UniProt P33261)", "T1 sequence (P33261 whole entry)": "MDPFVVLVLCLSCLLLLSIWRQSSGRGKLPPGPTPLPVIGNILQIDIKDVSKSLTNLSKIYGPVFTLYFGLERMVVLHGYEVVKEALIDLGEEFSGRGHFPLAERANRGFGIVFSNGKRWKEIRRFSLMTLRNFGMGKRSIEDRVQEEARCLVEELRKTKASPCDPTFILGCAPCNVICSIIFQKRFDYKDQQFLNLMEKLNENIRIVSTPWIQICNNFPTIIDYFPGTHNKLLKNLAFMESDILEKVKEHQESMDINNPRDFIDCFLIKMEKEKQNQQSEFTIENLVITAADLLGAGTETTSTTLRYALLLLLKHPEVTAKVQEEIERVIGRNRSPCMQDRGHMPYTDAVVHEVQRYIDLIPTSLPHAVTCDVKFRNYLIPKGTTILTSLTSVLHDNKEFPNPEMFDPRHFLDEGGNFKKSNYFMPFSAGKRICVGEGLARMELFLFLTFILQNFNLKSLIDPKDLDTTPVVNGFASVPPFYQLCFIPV", "assay": "(§1) Extent of complex formation with 20 uM compound", "format": "ADME, Oryctolagus cuniculus", "conditions": "rabbit"}, "Cytochrome P450 2C19 [2]": {"molecular_target": "T1, Cytochrome P450 2C19", "assay": "(§2) Extent of complex formation with 30 uM compound", "format": "ADME, Oryctolagus cuniculus", "conditions": "rabbit"}, "Cytochrome P450 2C19 [3]": {"molecular_target": "T1, Cytochrome P450 2C19", "assay": "Initial rate of complex formation with 20 uM compound", "format": "ADME, Oryctolagus cuniculus", "conditions": "rabbit"}, "Cytochrome P450 2C19 [4]": {"molecular_target": "T1, Cytochrome P450 2C19", "assay": "Percent inhibition of formation of metabolic intermediate complex between Cytochrome P450 and compound 1a (30 uM) initially, following incubation at compound concentration of 0 uM", "format": "ADME, Oryctolagus cuniculus", "conditions": "rabbit, probe compound 1a (30 uM)", "in_short": "(§3)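 Inverse cross-inhibition in NADPH-supplemented rabbit liver microsomes at 37 °C. Preincubation with racemic hydroxylamine at 0–30 μM, monitoring 457-nm complex formation. The amine was then added at 30 μM, or racemic hydroxylamine at 30 μM. Initial rate and plateau extent were taken from ΔA457–500 nm tracings. Percent inhibition is relative to incubation in fresh microsomes.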"}, "Cytochrome P450 2C19 [5]": {"molecular_target": "T1, Cytochrome P450 2C19", "assay": "(§4) Extent of complex formation with 5 uM compound", "format": "ADME, Oryctolagus cuniculus", "conditions": "rabbit"}, "Cytochrome P450 2C19 [6]": {"molecular_target": "T1, Cytochrome P450 2C19", "assay": "Initial rate of complex formation without compound", "format": "ADME, Oryctolagus cuniculus", "conditions": "rabbit", "in_short": "as §3"}, "Cytochrome P450 2C19 [7]": {"molecular_target": "T1, Cytochrome P450 2C19", "assay": "Initial rate of complex formation with20 uM compound", "format": "ADME, Oryctolagus cuniculus", "conditions": "rabbit, 20 µM"}, "Cytochrome P450 2C19 [8]": {"molecular_target": "T1, Cytochrome P450 2C19", "assay": "(§5) Initial rate of complex formation with 30 uM compound", "format": "ADME, Oryctolagus cuniculus", "conditions": "rabbit"}, "Cytochrome P450 2C19 [9]": {"molecular_target": "T1, Cytochrome P450 2C19", "assay": "Initial rate of complex formation with 15 uM compound", "format": "ADME, Oryctolagus cuniculus", "conditions": "rabbit"}, "Cytochrome P450 2C19 [10]": {"molecular_target": "T1, Cytochrome P450 2C19", "assay": "as §5", "format": "ADME, Oryctolagus cuniculus", "conditions": "rabbit", "remark": "listed apart in the source"}, "Cytochrome P450 2C19 [11]": {"molecular_target": "T1, Cytochrome P450 2C19", "assay": "Initial rate of complex formation with 5 uM compound", "format": "ADME, Oryctolagus cuniculus", "conditions": "rabbit"}, "Cytochrome P450 2C19 [12]": {"molecular_target": "T1, Cytochrome P450 2C19", "assay": "Extent of complex formation without compound", "format": "ADME, Oryctolagus cuniculus", "conditions": "rabbit", "in_short": "as §3"}, "Cytochrome P450 2C19 [13]": {"molecular_target": "T1, Cytochrome P450 2C19", "assay": "as §4", "format": "ADME, Oryctolagus cuniculus", "conditions": "rabbit", "remark": "listed apart in the source"}, "Cytochrome P450 2C19 [14]": {"molecular_target": "T1, Cytochrome P450 2C19", "assay": "as §1", "format": "ADME, Oryctolagus cuniculus", "conditions": "rabbit", "remark": "listed apart in the source"}, "Cytochrome P450 2C19 [15]": {"molecular_target": "T1, Cytochrome P450 2C19", "assay": "as §2", "format": "ADME, Oryctolagus cuniculus", "conditions": "rabbit", "remark": "listed apart in the source"}, "Cytochrome P450 2C19 [16]": {"molecular_target": "T1, Cytochrome P450 2C19", "assay": "as §1", "format": "ADME, Oryctolagus cuniculus", "conditions": "rabbit", "remark": "listed apart in the source"}, "Cytochrome P450 2C19 [17]": {"molecular_target": "T1, Cytochrome P450 2C19", "assay": "as §5", "format": "ADME, Oryctolagus cuniculus", "conditions": "rabbit", "remark": "listed apart in the source"}, "Cytochrome P450 2C19 [18]": {"molecular_target": "T1, Cytochrome P450 2C19", "assay": "as §1", "format": "ADME, Oryctolagus cuniculus", "conditions": "rabbit", "remark": "listed apart in the source"}, "Cytochrome P450 2C19 [19]": {"molecular_target": "T1, Cytochrome P450 2C19", "assay": "Extent of complex formation with 15 uM compound", "format": "ADME, Oryctolagus cuniculus", "conditions": "rabbit"}, "Cytochrome P450 2C19 [20]": {"molecular_target": "T1, Cytochrome P450 2C19", "assay": "as §2", "format": "ADME, Oryctolagus cuniculus", "conditions": "rabbit", "remark": "listed apart in the source"}, "Cytochrome P450 2C19 [21]": {"molecular_target": "T1, Cytochrome P450 2C19", "assay": "Percent inhibition of formation of metabolic intermediate complex between Cytochrome P450 and compound 1a (30 uM) initially, on pre-incubation with compound concentration of 5 uM", "format": "ADME, Oryctolagus cuniculus", "conditions": "rabbit, probe compound 1a (30 uM)", "in_short": "as §3"}, "Cytochrome P450 2C19 [22]": {"molecular_target": "T1, Cytochrome P450 2C19", "assay": "as §2", "format": "ADME, Oryctolagus cuniculus", "conditions": "rabbit", "remark": "listed apart in the source"}, "Cytochrome P450 2C19 [23]": {"molecular_target": "T1, Cytochrome P450 2C19", "assay": "as §5", "format": "ADME, Oryctolagus cuniculus", "conditions": "rabbit", "remark": "listed apart in the source"}, "[24]": {"assay": "Lag time between the addition of compound (30 uM) and the first appearance of chromophore", "format": "ADME", "in_short": "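Rabbit liver microsomes at 2 mg protein/mL with 0.1 mM EDTA, 37 °C, substrate 30 μM. Complex formation started with 0.4 mM NADPH and followed by dual-wavelength absorbance, 457 vs 500 nm. Initial rate is the initial slope, ΔA×10^4 per nmol P-450 per min. Extent is the plateau absorbance. Lag is the time from NADPH addition to first 457-nm chromophore. Triplicate or single runs.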"}},
  "note": "Values joined by “and” are separate entries in the source; they are usually repeats but may differ in a detail not shown here. Equal values may be shown once.",
  "data": [
    {"smiles": "COc1cc(C[C@@H](C)NO)c(OC)cc1C.COc1cc(C[C@H](C)NO)c(OC)cc1C", "values": [
      {"measurement": "Complex_formation", "setting": "Cytochrome P450 2C19 [1]", "result": 108, "unit": "deltaA.10^4nmol-1"},
      {"measurement": "Complex_formation", "setting": "Cytochrome P450 2C19 [2]", "result": 27, "unit": "deltaA.10^4nmol-1"},
      {"measurement": "Initial_rate", "setting": "Cytochrome P450 2C19 [3]", "result": 89, "unit": "deltaA.10^4nmol-1.min-1"},
      {"measurement": "inhibition at 0 uM", "setting": "Cytochrome P450 2C19 [4]", "result": 30, "unit": "%"},
      {"measurement": "Complex_formation", "setting": "Cytochrome P450 2C19 [5]", "result": 39, "unit": "deltaA.10^4nmol-1"},
      {"measurement": "Initial_rate", "setting": "Cytochrome P450 2C19 [6]", "result": "46 deltaA.10^4nmol-1.min-1 and 124 deltaA.10^4nmol-1.min-1"},
      {"measurement": "Initial_rate", "setting": "Cytochrome P450 2C19 [7]", "result": 87, "unit": "deltaA.10^4nmol-1.min-1"},
      {"measurement": "Initial_rate", "setting": "Cytochrome P450 2C19 [8]", "result": 12.4, "unit": "deltaA.10^4nmol-1.min-1"},
      {"measurement": "Initial_rate", "setting": "Cytochrome P450 2C19 [9]", "result": 131, "unit": "deltaA.10^4nmol-1.min-1"},
      {"measurement": "Initial_rate", "setting": "Cytochrome P450 2C19 [10]", "result": "177 deltaA.10^4nmol-1.min-1 and 176 deltaA.10^4nmol-1.min-1"},
      {"measurement": "Initial_rate", "setting": "Cytochrome P450 2C19 [11]", "result": 52, "unit": "deltaA.10^4nmol-1.min-1"},
      {"measurement": "Complex_formation", "setting": "Cytochrome P450 2C19 [12]", "result": "76 deltaA.10^4nmol-1 and 95 deltaA.10^4nmol-1"},
      {"measurement": "Complex_formation", "setting": "Cytochrome P450 2C19 [13]", "result": "43 deltaA.10^4nmol-1 and 85 deltaA.10^4nmol-1"},
      {"measurement": "Complex_formation", "setting": "Cytochrome P450 2C19 [14]", "result": 109, "unit": "deltaA.10^4nmol-1"},
      {"measurement": "Complex_formation", "setting": "Cytochrome P450 2C19 [15]", "result": 30, "unit": "deltaA.10^4nmol-1"},
      {"measurement": "Complex_formation", "setting": "Cytochrome P450 2C19 [16]", "result": 85, "unit": "deltaA.10^4nmol-1"},
      {"measurement": "Initial_rate", "setting": "Cytochrome P450 2C19 [17]", "result": 5.5, "unit": "deltaA.10^4nmol-1.min-1"},
      {"measurement": "Complex_formation", "setting": "Cytochrome P450 2C19 [18]", "result": 90, "unit": "deltaA.10^4nmol-1"},
      {"measurement": "Complex_formation", "setting": "Cytochrome P450 2C19 [19]", "result": 97, "unit": "deltaA.10^4nmol-1"},
      {"measurement": "Complex_formation", "setting": "Cytochrome P450 2C19 [20]", "result": "139 deltaA.10^4nmol-1 and 135 deltaA.10^4nmol-1"},
      {"measurement": "inhibition at 5 µM", "setting": "Cytochrome P450 2C19 [21]", "result": 80, "unit": "%"},
      {"measurement": "Complex_formation", "setting": "Cytochrome P450 2C19 [22]", "result": 51, "unit": "deltaA.10^4nmol-1"},
      {"measurement": "Initial_rate", "setting": "Cytochrome P450 2C19 [23]", "result": 5, "unit": "deltaA.10^4nmol-1.min-1"},
      {"measurement": "Lag time", "setting": "[24]", "result": 0, "unit": "s"}
    ]}
  ]
}
